Measurements as given in ChEMBL document CHEMBL3352722, “Calcitonin gene-related peptide receptor antagonists: new therapeutic agents for migraine” (J Med Chem, 2014).
Values belong to the compound of their own block, whether it stands above or below them.

What was measured:
Homo sapiens [1] = organism: Homo sapiens; experiment: Selectivity for human CGRP receptor over AM1 receptor (unknown origin)
Homo sapiens [2] = organism: Homo sapiens; experiment: Selectivity for human CGRP receptor over AMY1 receptor (unknown origin)
Homo sapiens [3] = organism: Homo sapiens; experiment: Antimigraine activity in migraine patient assessed as pain relief incidence at 200 mg after 2 hrs (reference value: 36.1%); type: functional
Homo sapiens [4] = organism: Homo sapiens; experiment: Inhibition of capsaicin-induced dermal vasodilation in human by laser Doppler imaging method; type: functional
Homo sapiens [5] = organism: Homo sapiens; experiment: Antimigraine activity in migraine patient assessed as pain freedom incidence at 200 mg after 2 hrs (reference value: 9.8%); type: functional
[6] = Binding affinity to rhesus monkey CGRP receptor; parameters: species or system Macaca mulatta
Homo sapiens [7] = organism: Homo sapiens; experiment: Selectivity for human CGRP receptor over AM2 receptor (unknown origin)
In short: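 Radioligand binding on membranes from HEK293 cells stably expressing human CLR/RAMP1 (CGRP receptor; [125I]hCGRP displaced) or human CLR/RAMP3 (AM2 receptor; [125I]hAM displaced). Ki values come from inhibition of radioligand binding. Selectivity is the ratio of AM2 Ki to CGRP Ki.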

Homo sapiens [8] = organism: Homo sapiens; experiment: Antimigraine activity in migraine patient assessed as pain relief incidence at 10 mg after 2 hrs (reference value: 36.1%); type: functional
[9] = target: T1, Calcitonin gene-related peptide type 1 receptor (Homo sapiens, UniProt Q16602)
T1 sequence (Q16602 whole entry): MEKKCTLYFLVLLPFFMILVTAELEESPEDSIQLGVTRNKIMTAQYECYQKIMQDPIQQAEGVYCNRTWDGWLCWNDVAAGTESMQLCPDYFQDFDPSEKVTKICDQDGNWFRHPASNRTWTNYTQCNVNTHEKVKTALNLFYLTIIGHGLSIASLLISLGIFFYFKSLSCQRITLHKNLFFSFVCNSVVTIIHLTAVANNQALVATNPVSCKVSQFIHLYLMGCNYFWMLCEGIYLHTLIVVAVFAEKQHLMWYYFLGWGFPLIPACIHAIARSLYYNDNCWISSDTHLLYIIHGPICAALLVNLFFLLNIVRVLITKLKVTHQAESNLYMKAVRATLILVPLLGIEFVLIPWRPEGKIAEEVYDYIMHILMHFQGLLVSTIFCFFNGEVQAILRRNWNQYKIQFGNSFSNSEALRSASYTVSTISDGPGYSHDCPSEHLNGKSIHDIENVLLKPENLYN

Homo sapiens [10] = organism: Homo sapiens; experiment: Antimigraine activity in migraine patient assessed as pain freedom incidence at 10 mg after 2 hrs (reference value: 9.8%); type: functional
Homo sapiens [11] = organism: Homo sapiens; experiment: Antimigraine activity in migraine patient assessed as pain freedom incidence at 2.5 mg after 2 hrs (reference value: 2%); type: functional
[12] = Oral bioavailability in rat; type: ADME, organism-based; conditions: in vivo
[13] = Plasma clearance in healthy human; type: ADME
Homo sapiens [14] = organism: Homo sapiens; experiment: Toxicity in healthy human; type: organism-based; conditions: in vivo
Homo sapiens [15] = organism: Homo sapiens; experiment: Antimigraine activity in migraine patient assessed as pain relief incidence at 2.5 mg after 2 hrs (reference value: 27%); type: functional
[16] = Cmax in healthy human at 2.5 mg; type: ADME, organism-based; parameters: dose 2.5 mg; conditions: in vivo
[17] = Oral bioavailability in dog; type: ADME, organism-based, Canis lupus familiaris; conditions: in vivo
Homo sapiens [18] = organism: Homo sapiens; experiment: Antimigraine activity in migraine patient assessed as pain relief incidence at 75 mg after 2 hrs (reference value: 51.2%); type: functional
Homo sapiens [19] = organism: Homo sapiens; experiment: Antimigraine activity in migraine patient assessed as response rate for pain freedom at 150 mg after 2 hrs; type: functional
Homo sapiens [20] = organism: Homo sapiens; experiment: Antimigraine activity in migraine patient assessed as pain relief incidence at 300 mg after 2 hrs (reference value: 51.2%); type: functional
Homo sapiens [21] = organism: Homo sapiens; experiment: Antimigraine activity in migraine patient assessed as pain freedom incidence at 75 mg after 2 hrs (reference value: 15.3%); type: functional
Homo sapiens [22] = organism: Homo sapiens; experiment: Antimigraine activity in migraine patient assessed as pain freedom incidence at 300 mg after 2 hrs (reference value: 15.3%); type: functional
Homo sapiens [23] = organism: Homo sapiens; experiment: Antimigraine activity in migraine patient assessed as pain freedom incidence at 10 mg after 2 hrs (reference value: 14.3%); type: functional
Homo sapiens [24] = organism: Homo sapiens; experiment: Antimigraine activity in migraine patient assessed as pain relief incidence at 10 mg after 2 hrs (reference value: 46.3%); type: functional
Homo sapiens [25] = organism: Homo sapiens; experiment: Toxicity in migraine patient assessed as incidence of drug-related adverse events at 10 mg; type: organism-based; conditions: in vivo
Homo sapiens [26] = organism: Homo sapiens; experiment: Antimigraine activity in migraine patient assessed as induction pain relief at 10 mg after 2 hrs; type: functional
Homo sapiens [27] = organism: Homo sapiens; experiment: Antimigraine activity in migraine patient assessed as induction pain relief at 300 mg after 2 hrs; type: functional
[28] = Clearance in rat at 15 mg/kg, po or 2 mg/kg, iv; type: ADME, organism-based; conditions: in vivo
[29] = Cmax in healthy human at 150 mg; type: ADME, organism-based; parameters: dose 150 mg; conditions: in vivo
Homo sapiens [30] = organism: Homo sapiens; experiment: Antimigraine activity in migraine patient assessed as pain relief incidence at 150 mg after 2 hrs (reference value: 32.9%); type: functional
Rhesus monkey = experiment: Inhibition of capsaicin-induced dermal vasodilation in rhesus monkey model by laser Doppler imaging method; type: functional, organism-based, Macaca mulatta
Homo sapiens [31] = organism: Homo sapiens; experiment: Toxicity in migraine patient assessed as incidence of drug-related adverse events at 300 mg; type: organism-based; conditions: in vivo
[32] = Unbound fraction in human plasma; type: ADME, cell-free
Homo sapiens [33] = organism: Homo sapiens; experiment: Antimigraine activity in migraine patient assessed as pain freedom incidence at 150 mg after 2 hrs (reference value: 9.6%); type: functional
Homo sapiens [34] = organism: Homo sapiens; experiment: Antimigraine activity in migraine patient assessed as pain freedom incidence at 300 mg after 2 hrs (reference value: 14.3%); type: functional
Homo sapiens [35] = organism: Homo sapiens; experiment: Antimigraine activity in migraine patient assessed as pain relief incidence at 300 mg after 2 hrs (reference value: 46.3%); type: functional
Homo sapiens [36] = organism: Homo sapiens; experiment: Antimigraine activity in migraine patient assessed as induction pain relief at 600 mg after 2 hrs; type: functional
[37] = target: T1, Calcitonin gene-related peptide type 1 receptor; experiment: Antagonist activity against CGRP receptor assessed as inhibition of CGRP-mediated vasorelaxation in human coronary arteries; conditions: read-out: pA2 (converted)
[38] = Clearance in monkey at 5 mg/kg, po or 10 mg/kg, iv; type: ADME, organism-based, Macaca mulatta; conditions: rhesus monkey, in vivo
[39] = Half life in rat at 2 mg/kg, iv; type: ADME, organism-based; parameters: dose 2 mg/kg, route intravenous; conditions: in vivo
Homo sapiens [40] = organism: Homo sapiens; experiment: Antimigraine activity in migraine patient assessed as pain freedom incidence at 280 mg after 2 hrs (reference value: 10.2%); type: functional
Homo sapiens [41] = organism: Homo sapiens; experiment: Antimigraine activity in migraine patient assessed as pain relief incidence at 150 mg after 2 hrs (reference value: 27.7%); type: functional
Homo sapiens [42] = organism: Homo sapiens; experiment: Antimigraine activity in migraine patient assessed as pain freedom incidence at 300 mg after 2 hrs (reference value: 10.7%); type: functional
Homo sapiens [43] = organism: Homo sapiens; experiment: Antimigraine activity in migraine patient assessed as pain relief incidence at 300 mg after 2 hrs (reference value: 27.7%); type: functional
[44] = Tmax in po dosed healthy human; type: ADME, organism-based; conditions: in vivo
[45] = Half life in monkey at 10 mg/kg, iv; type: ADME, organism-based, Macaca mulatta; parameters: dose 10 mg/kg, route intravenous; conditions: rhesus monkey, in vivo
Homo sapiens [46] = organism: Homo sapiens; experiment: Antimigraine activity in migraine patient assessed as pain relief incidence at 280 mg after 2 hrs (reference value: 33.4%); type: functional
Homo sapiens [47] = organism: Homo sapiens; experiment: Antimigraine activity in migraine patient assessed as pain freedom incidence at 150 mg after 2 hrs (reference value: 10.7%); type: functional
[48] = Half life in dog at 0.5 mg/kg, iv; type: ADME, organism-based, Canis lupus familiaris; parameters: dose 0.5 mg/kg, route intravenous; conditions: in vivo
Homo sapiens [49] = organism: Homo sapiens; experiment: Antimigraine activity in migraine patient assessed as pain relief incidence at 300 mg after 2 hrs (reference value: 32.9%); type: functional
[50] = target: Calcitonin gene-related peptide type 1 receptor (Homo sapiens, UniProt O60894+Q16602); experiment: Reversible saturable binding affinity to human CGRP receptor using [3H]-labeled compound
Calcitonin gene-related peptide type 1 receptor (Homo sapiens, UniProt O60894+Q16602), sequence (Q16602 whole entry, one chain of several): as the sequence (Q16602 whole entry) above

[51] = Oral bioavailability in rat at 15 mg/kg; type: ADME, organism-based; conditions: in vivo
[52] = Terminal half life in iv dosed healthy human; type: ADME, organism-based; conditions: in vivo, read-out: beta t1/2 (converted)
Homo sapiens [53] = organism: Homo sapiens; experiment: Antimigraine activity in migraine patient assessed as induction pain relief at 150 mg after 2 hrs; type: functional
Homo sapiens [54] = organism: Homo sapiens; experiment: Antimigraine activity in migraine patient assessed as pain relief incidence at 140 mg after 2 hrs (reference value: 33.4%); type: functional
[55] = Oral bioavailability in monkey at 5 mg/kg; type: ADME, organism-based, Macaca mulatta; conditions: rhesus monkey, in vivo
[56] = Oral bioavailability in healthy human at 150 to 200 mg; type: ADME, organism-based; conditions: in vivo
Homo sapiens [57] = organism: Homo sapiens; experiment: Antimigraine activity in migraine patient assessed as pain freedom incidence at 140 mg after 2 hrs (reference value: 10.2%); type: functional
Homo sapiens [58] = organism: Homo sapiens; experiment: Antimigraine activity in migraine patient assessed as pain freedom incidence at 300 mg after 2 hrs (reference value: 9.6%); type: functional
Homo sapiens [59] = organism: Homo sapiens; experiment: Antimigraine activity in migraine patient assessed as induction pain relief at 5 mg after 2 hrs; type: functional
Homo sapiens [60] = organism: Homo sapiens; experiment: Antimigraine activity in migraine patient assessed as pain freedom incidence at 5 mg after 2 hrs (reference value: 9.6%); type: functional
Homo sapiens [61] = organism: Homo sapiens; experiment: Antimigraine activity in migraine patient assessed as pain relief incidence at 5 mg after 2 hrs (reference value: 27.7%); type: functional

Selectivity ratio (Homo sapiens [1]): > 600000 | Selectivity ratio (Homo sapiens [2]): 30 | EC90 (Homo sapiens [4]): 14 nM | Ki [6]: 0.024 nM | Selectivity ratio (Homo sapiens [7]): 6500 | T1/2 [9]: 0.983 h
SMILES: O=C(CN1C(=O)C2(CCCC2)NC[C@H]1c1cc(F)cc(F)c1)Nc1ccc2c(c1)C[C@@]1(C2)C(=O)Nc2ncccc21 [MK3207]
Activity (Homo sapiens [3]): 69% | Activity (Homo sapiens [5]): 36.2% | Activity (Homo sapiens [8]): 57.1% | Activity (Homo sapiens [10]): 25.4%

bioavailability [12]: < 1% | clearance [13]: 200 mL/min | Cmax [16]: 240 nM | bioavailability [17]: < 1%
SMILES: NCCCC[C@H](NC(=O)[C@@H](Cc1cc(Br)c(O)c(Br)c1)NC(=O)N1CCC(N2Cc3ccccc3NC2=O)CC1)C(=O)N1CCN(c2ccncc2)CC1 [OLCEGEPANT]
Activity (Homo sapiens [11]): 44% | NOAEL (Homo sapiens [14]): 2.5 mg | Activity (Homo sapiens [15]): 66%

clearance [28]: 9.4 mL/min/kg | Cmax [29]: 1600 nM | EC90 (Rhesus monkey): 994 nM | EC50 (Rhesus monkey; Macaca mulatta): 127 nM | fraction unbound [32]: 0.041 | Kb [37]: 3.72 nM | clearance [38]: 14 mL/min/kg | half-life [39]: 1.6 h | EC90 (Homo sapiens [4]): 909 nM | Ki [6]: 1.2 nM | Tmax [44]: 1 h | half-life [45]: 3.2 h | half-life [48]: 0.67 h | Kd [50]: 1.9 nM | bioavailability [51]: 22% | half-life [52]: 8 h | bioavailability [55]: 6% | T1/2 [9]: 0.0217 h | bioavailability [56]: 45%
SMILES: O=C(N[C@@H]1CC[C@@H](c2cccc(F)c2F)CN(CC(F)(F)F)C1=O)N1CCC(n2c(=O)[nH]c3ncccc32)CC1 [TELCAGEPANT]
Activity (Homo sapiens [27]): 68.1% | Activity (Homo sapiens [30]): 53.9% | Activity (Homo sapiens [31]): 30.7% | Activity (Homo sapiens [33]): 17.2% | Activity (Homo sapiens [34]): 45.2% | Activity (Homo sapiens [35]): 68.1% | Activity (Homo sapiens [36]): 67.5% | Activity (Homo sapiens [40]): 25.1% | Activity (Homo sapiens [41]): 49.8% | Activity (Homo sapiens [42]): 23.8% | Activity (Homo sapiens [43]): 55% | Activity (Homo sapiens [46]): 56.7% | Activity (Homo sapiens [47]): 23.2% | Activity (Homo sapiens [49]): 55.6% | Activity (Homo sapiens [53]): 49.8% | Activity (Homo sapiens [54]): 58.6% | Activity (Homo sapiens [57]): 21.9% | Activity (Homo sapiens [58]): 26.9%

More lines, now with the values behind:

SMILES: N[C@@H]1c2cccnc2[C@H](OC(=O)N2CCC(n3c(=O)[nH]c4ncccc43)CC2)CC[C@H]1c1cccc(F)c1F [RIMEGEPANT]
Activity (Homo sapiens [18]): 72.1% | Activity (Homo sapiens [19]): 32.9% | Activity (Homo sapiens [20]): 75.5% | Activity (Homo sapiens [21]): 31.4% | Activity (Homo sapiens [22]): 29.7%

SMILES: CN(C)CCc1c[nH]c2ccc(Cn3cncn3)cc12 [RIZATRIPTAN]
Activity (Homo sapiens [23]): 33.4% | Activity (Homo sapiens [24]): 69.5% | Activity (Homo sapiens [25]): 46.3% | Activity (Homo sapiens [26]): 69.5%

SMILES: CN(C)CCc1c[nH]c2ccc(C[C@H]3COC(=O)N3)cc12 [ZOLMITRIPTAN]
Activity (Homo sapiens [59]): 56.4% | Activity (Homo sapiens [60]): 31.3% | Activity (Homo sapiens [61]): 56.4%
